From ChEMBL document CHEMBL1132144, “Synthesis of 9-O-substituted derivatives of 9-hydroxy-5, 6-dimethyl-6H-pyrido[4,3-b]carbazole-1-carboxylic acid (2-(dimethylamino)ethyl)amide and their 10- and 11-methyl analogues with improved antitumor activity” (J Med Chem, 1999)

Columns and labels:
Mus musculus [1] = assay: Long-term survivors among 7 mice infected with B16 melanoma, scored on day 90 at 20 mg/kg dose on day 1; format: functional
Mus musculus [2] = assay: Percent median survival time of mice injected with P388 leukemia, at a subcutaneous compound dose of 20 mg/kg; format: functional
Mus musculus [3] = assay: Long-term survivors among 7 mice infected with P388 leukemia, scored on day 60 at 20 mg/kg dose on day 1; format: functional
Summary of the method: (§1)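 B6D2F1 mice in groups of 6–7 received 10^6 P388 cells ip on day 0. Dihydrochloride salts dissolved in water were injected iv on day 1 or on days 1, 5 and 9, at three doses and then five. Read-outs were % T/C (median survival treated/control × 100) and long-term survivors on day 60, both at the optimal dose (no toxic death, weight loss <20%).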

Mus musculus [4] = assay: Percent median survival time of mice injected with B16 melanoma, at a intraperitoneal compound dose of 40 mg/kg
Mus musculus [5] = assay: Percent median survival time of mice injected with P388 leukemia, at a subcutaneous compound dose of 10 mg/kg; format: functional
B16 = assay: Inhibition of murine B16 melanoma cell proliferation measured by the MTT assay; format: functional, cell-based; conditions: Mus musculus
Summary of the method: (§2)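 Murine L1210 leukemia and B16 melanoma cells were grown in RPMI 1640 with 10% fetal calf serum, 2 mM L-glutamine, penicillin/streptomycin and 10 mM HEPES (pH 7.4). Cells were exposed to nine serial drug dilutions in triplicate for about four doubling times (L1210 48 h, B16 96 h), then read by microculture tetrazolium (MTT) assay. IC50 is the concentration halving optical density versus untreated controls, averaged over ≥2 independent experiments.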

L1210 = assay: Inhibition of murine L1210 leukemia cell proliferation measured by the MTT assay; format: functional, cell-based; conditions: Mus musculus; summary of the method: as §2
Mus musculus [6] = assay: Long-term survivors among 6 mice infected with P388 leukemia, scored on day 60 at 160 mg/kg dose; format: functional
Summary of the method: (§3)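 B6D2F1 mice in groups of 6–7 were inoculated ip on day 0 with 10^6 P388 cells. Dihydrochloride salts were dissolved in water and given iv on day 1 or on days 1, 5 and 9. Doses ranged from a low nontoxic dose to a toxic one. Long-term survivors were counted at day 60.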

Mus musculus [7] = assay: Long-term survivors among 6 mice infected with P388 leukemia, scored on day 60 at 80 mg/kg dose; format: functional; summary of the method: as §3
Mus musculus [8] = assay: Percent median survival time of mice intraperitoneally injected with P388 leukemia was determined from tested at 80 mg/kg at day1,5,9 dose to that of control; format: functional; conditions: route intraperitoneal
Summary of the method: (§4)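 P388 leukemia in B6D2F1 mice (groups of 6–7), 10^6 cells inoculated ip on day 0. Dihydrochloride salts were dissolved in water and given iv on day 1 or on days 1, 5, 9. Three doses were tested, then five if active. %T/C = median survival treated/control × 100, reported at the optimal dose (no toxic death, weight loss <20%), from one or two representative experiments.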

Mus musculus [9] = assay: Percent median survival time of mice intraperitoneally injected with P388 leukemia was determined from tested at 160 mg/kg at day1 dose to that of control; format: functional; summary of the method: as §4
Mus musculus [10] = assay: Percent median survival time of mice injected with B16 melanoma, at a intraperitoneal compound dose of 20 mg/kg
Mus musculus [11] = assay: Long-term survivors among 7 mice infected with P388 leukemia, scored on day 60 at 10 mg/kg dose on day 1; format: functional; summary of the method: as §1
Mus musculus [12] = assay: Percent median survival time of mice injected with P388 leukemia, at a subcutaneous compound dose of 10 mg/kg on day 1, 5, 9; format: functional
Mus musculus [13] = assay: Long-term survivors among 7 mice infected with B16 melanoma, scored on day 90 at 10 mg/kg dose on day 1; format: functional
Mus musculus [14] = assay: Percent median survival time of mice injected with B16 melanoma, at a intraperitoneal compound dose of 10 mg/kg
Mus musculus [15] = assay: Percent median survival time of mice injected with P388 leukemia, at a subcutaneous compound dose of 10 mg/kg on day 1; format: functional
Mus musculus [16] = assay: Long-term survivors among 14 mice infected with P388 leukemia, scored on day 60 at 40 mg/kg dose on day 1; format: functional; summary of the method: as §3
Mus musculus [17] = species: Mus musculus; assay: Long-term survivors among 14 mice infected with B16 melanoma, scored on day 90 at optimal dose on days 1-9
Mus musculus [18] = assay: Percent median survival time of mice injected with P388 leukemia, at a intravenous compound dose of 40 mg/kg
Mus musculus [19] = assay: Percent median survival time of mice injected with P388 leukemia, at a intravenous compound dose of 80 mg/kg
Mus musculus [20] = assay: Long-term survivors among 14 mice infected with P388 leukemia, scored on day 60 at 320 mg/kg dose on day 1; format: functional; summary of the method: as §3
Mus musculus [21] = assay: Percent median survival time of mice injected with P388 leukemia, at a intravenous compound dose of 320 mg/kg
Mus musculus [22] = species: Mus musculus; assay: Long-term survivors among 14 mice infected with B16 melanoma, scored on day 90 at optimal dose on days 1-9; remark: listed apart in the source
Mus musculus [23] = assay: Long-term survivors among 6 mice infected with P388 leukemia, scored on day 60 at 40 mg/kg dose on day 1; format: functional; summary of the method: as §3
Mus musculus [24] = assay: Percent median survival time of mice intraperitoneally injected with P388 leukemia was determined from tested at 40 mg/kg at day1 dose to that of control; format: functional; conditions: route intraperitoneal; summary of the method: as §4
Mus musculus [25] = assay: Percent median survival time of mice intraperitoneally injected with P388 leukemia was determined from tested at 40 mg/kg at day1,5,9 dose to that of control; format: functional; conditions: route intraperitoneal; summary of the method: as §4
Mus musculus [26] = assay: Long-term survivors among 6 mice infected with P388 leukemia, scored on day 60 at 40 mg/kg dose on day 1, 5, 9; format: functional; summary of the method: as §3
Mus musculus [27] = assay: Long-term survivors among 7 mice infected with P388 leukemia, scored on day 90 at 10 mg/kg dose; format: functional
Mus musculus [28] = assay: Percent median survival time of mice injected with B16 melanoma, at a intraperitoneal compound dose of 5 mg/kg
Mus musculus [29] = assay: Percent median survival time of mice injected with P388 leukemia, at a intravenous compound dose of 60 mg/kg
Mus musculus [30] = assay: Long-term survivors among 6 mice infected with P388 leukemia, scored on day 60 at 60 mg/kg dose on day 1; format: functional; summary of the method: as §3
Mus musculus [31] = assay: Long-term survivors among 6 mice infected with B16 melanoma, scored on day 90 at 10 mg/kg dose
Mus musculus [32] = assay: Percent median survival time of mice intraperitoneally injected with P388 leukemia was determined from tested at 20 mg/kg at day1,5,9 dose to that of control; format: functional; conditions: route intravenous; summary of the method: as §4
Mus musculus [33] = assay: Long-term survivors among 6 mice infected with P388 leukemia, scored on day 60 at 20 mg/kg dose; format: functional; summary of the method: as §3
Mus musculus [34] = assay: Long-term survivors among 6 mice infected with P388 leukemia, scored on day 60 at 40 mg/kg dose; format: functional; summary of the method: as §3

Row | Structure (SMILES) | IC50 (B16) [nM] | IC50 (L1210) [nM] | LTS (Mus musculus [11]) | T/C (Mus musculus [12]) [%] | LTS (Mus musculus [13]) | T/C (Mus musculus [14]) [%] | T/C (Mus musculus [15]) [%] | also measured
1 | Cc1c2ccnc(C(=O)NCCN(C)C)c2cc2c3cc(OC(=O)NCCCC(=O)OCc4ccccc4)ccc3n(C)c12 | 29.4 | 304 | – | – | – | – | – | LTS (Mus musculus [1]): 0; T/C (Mus musculus [2]): 103%; LTS (Mus musculus [3]): 0; T/C (Mus musculus [4]): 96%; T/C (Mus musculus [5]): 93%
2 | Cc1c2ccnc(C(=O)NCCN(C)C)c2cc2c3cc(OC(=O)N4CCOCC4)ccc3n(C)c12 | 1770 | 646 | – | – | – | – | – | LTS (Mus musculus [6]): 0; LTS (Mus musculus [7]): 0; T/C (Mus musculus [8]): 196%; T/C (Mus musculus [9]): 149%; T/C (Mus musculus [10]): 139%
3 | CCCCCCCCC(=O)Oc1ccc2c(c1)c1cc3c(C(=O)NCCN(C)C)nccc3c(C)c1n2C | 20.8 | 31.1 | 0 | 147 | 0 | 160 | 131 | –
4 | CCCCCCCCCCCCCC(=O)Oc1ccc2c(c1)c1cc3c(C(=O)NCCN(C)C)nccc3c(C)c1n2C | 195 | 215 | – | – | – | 166 | – | LTS (Mus musculus [16]): 0; T/C (Mus musculus [5]): 153%; LTS (Mus musculus [17]): 1; T/C (Mus musculus [18]): 176%
5 | CCCCCCCCCCCCNC(=O)Oc1ccc2c(c1)c1cc3c(C(=O)NCCN(C)C)nccc3c(C)c1n2C | 2300 | 809 | 0 | 107 | 0 | – | 104 | T/C (Mus musculus [4]): 133%
6 | Cc1c2ccnc(C(=O)NCCN(C)C)c2cc2c3cc(OC(=O)CCCCCC(=O)O)ccc3n(C)c12 | 3.2 | 3.7 | – | – | – | 246 | – | T/C (Mus musculus [19]): >600%; LTS (Mus musculus [20]): 5; T/C (Mus musculus [21]): >600%; LTS (Mus musculus [22]): 1
7 | Cc1c2ccnc(C(=O)NCCN(C)C)c2cc2c3cc(OC(=O)N4CCC(N5CCCCC5)CC4)ccc3n(C)c12 | 2690 | 696 | – | – | – | 161 | – | LTS (Mus musculus [23]): 0; T/C (Mus musculus [24]): 133%; T/C (Mus musculus [25]): 169%; LTS (Mus musculus [26]): 0; LTS (Mus musculus [27]): 0
8 | Cc1c2ccnc(C(=O)NCCN(C)C)c2cc2c3cc(OC(=O)Cc4ccccc4)ccc3n(C)c12 | 22.3 | 26.7 | 0 | 157 | 0 | – | 125 | T/C (Mus musculus [28]): 147%
9 | CC(=O)Oc1ccc2c(c1)c1cc3c(C(=O)NCCN(C)C)nccc3c(C)c1n2C | 6.1 | 5.1 | – | – | – | 182 | – | T/C (Mus musculus [29]): 214%; LTS (Mus musculus [26]): 0; LTS (Mus musculus [30]): 1; LTS (Mus musculus [31]): 0; T/C (Mus musculus [18]): 275%
10 | COc1ccc2c(c1)c1cc3c(C(=O)NCCN(C)C)nccc3c(C)c1n2C | 334 | 551 | – | – | – | 126 | – | T/C (Mus musculus [24]): 94%; T/C (Mus musculus [32]): 96%; LTS (Mus musculus [33]): 0; LTS (Mus musculus [27]): 0; LTS (Mus musculus [34]): 0
